Experimental data published in ChEMBL document CHEMBL1131831, “A rapid method to identify exo-protease inhibitors” (Bioorg Med Chem Lett, 1999).

How the values were obtained:
[1] = test system: CN(C(=O)[C@@H](CCCCC(=N)N)NC(=O)[C@H](CCCCC(=N)N)NC(=O)OCc1ccccc1)c1ccc(C#C/C=C/c2ccc([N+](=O)[O-])c(O)c2)cc1; experiment: Proteolysis constant (Km), when mixed with Cathepsin B enzyme for the conversion of water-soluble compound to fluorescent oil-soluble compound
How it was run: (§1)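 Porcine pancreatic trypsin (type IX), porcine pancreatic kallikrein, bovine spleen cathepsin B and porcine pancreatic elastase, each enzyme added to 12 µM substrate solution over mineral oil, shaken at 37 °C. Buffers: trypsin 10 mM Tris-HCl pH 7.8; kallikrein 50 mM Tris pH 9.0; cathepsin B 100 mM potassium phosphate pH 6.0; elastase 10 mM Tris-HCl pH 7.5. Released fluorophore in the oil is diluted with n-heptane and quantified at 424 nm against oil absorbance at 272 nm.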

[2] = molecular target: T1, Chymotrypsin-like elastase family member 2A (Sus scrofa) (UniProt P08419); experiment: Proteolysis rate constant (Kcat), when mixed with elastase enzyme for the conversion of water-soluble compound to fluorescent oil-soluble compound; how it was run: as §1
T1 sequence (whole entry): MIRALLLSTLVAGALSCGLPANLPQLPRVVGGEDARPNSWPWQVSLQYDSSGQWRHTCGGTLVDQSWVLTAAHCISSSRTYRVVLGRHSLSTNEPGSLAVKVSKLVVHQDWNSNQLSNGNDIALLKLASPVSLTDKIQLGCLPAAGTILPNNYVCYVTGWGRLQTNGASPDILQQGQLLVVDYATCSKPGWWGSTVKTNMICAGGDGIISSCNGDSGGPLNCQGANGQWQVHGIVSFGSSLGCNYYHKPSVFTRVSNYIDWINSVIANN

[3] = Ratio of proteolysis rate constant (Kcat) to that of proteolysis constant (Km) was determined; how it was run: as §1
[4] = molecular target: T2, Neutrophil elastase (Homo sapiens) (UniProt P08246); experiment: Proteolysis rate constant (Kcat), when mixed with human leukocyte elastase (HLE)enzyme for the conversion of water-soluble compound to fluorescent oil-soluble compound
T2 sequence (whole entry): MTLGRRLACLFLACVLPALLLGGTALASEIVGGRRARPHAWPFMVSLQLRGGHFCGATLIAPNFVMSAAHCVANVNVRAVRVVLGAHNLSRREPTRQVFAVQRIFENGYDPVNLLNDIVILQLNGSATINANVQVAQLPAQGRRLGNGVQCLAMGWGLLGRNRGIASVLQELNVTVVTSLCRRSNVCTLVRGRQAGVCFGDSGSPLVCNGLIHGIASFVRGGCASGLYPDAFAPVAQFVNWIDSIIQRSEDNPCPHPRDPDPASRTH
How it was run: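 Human leukocyte elastase (1 unit = 1.2 µg; releases 1 µmol/min p-nitrophenol from N-t-BOC-L-alanine-p-nitrophenyl ester, pH 6.5, 37 °C) in 50 mM NaOAc, 100 mM NaCl, 8 mM NaN3 pH 6.0. Enzyme mixed with 12 µM substrate in buffer under a trace mineral-oil layer, shaken at 37 °C. Released fluorophore extracted into oil, diluted with n-heptane, quantified by absorbance at 424 nm against oil at 272 nm.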

| k cat [2] | Molecule | Km [1] | k cat/Km [3] | k cat [4] |
| --- | --- | --- | --- | --- |
|  | Cathepsin B (Bos taurus), P07688 | 129 µM |  |  |
| 145 s⁻¹ | COCCOCCOCCOCCOC(=O)N[C@@H](C)C(=O)N[C@H](C)C(=O)N(C)c1ccc(C#C/C=C/c2ccc([N+](=O)[O-])c(O)c2)cc1 |  | 446000 M⁻¹ s⁻¹ |  |
|  | CC(C)C[C@H](NC(=O)[C@H](N)Cc1ccc(O)cc1)C(=O)N[C@@H](C(=O)N(C)c1ccc(C#C/C=C/c2ccc([N+](=O)[O-])c(O)c2)cc1)C(C)C |  | 225000 M⁻¹ s⁻¹ | 3.6 s⁻¹ |
